In ChEMBL document CHEMBL4622841, “Structural modifications of indolinones bearing a pyrrole moiety and discovery of a multi-kinase inhibitor with potent antitumor activity” (Bioorg Med Chem, 2020):
Activity calls are given as the source filed them. The rule behind the calls is not given here.

Columns and labels:
MKN-74 [1] = assay: Induction of apoptosis in human MKN74 cells assessed as viable cells at 1 uM incubated for 72 hrs by Annexin-V-FITC/propidium iodide staining-based flow cytometric analysis (reference value: 76.84%); format: functional; conditions: MKN-74, 72 h, read-out: Activity
[2] = target: Vascular endothelial growth factor receptor 1 (Homo sapiens, UniProt P17948); assay: Inhibition of GST-tagged human recombinant VEGFR1 cytoplasmic domain (781 to 1338 residues) expressed in baculovirus expression system using FAM-labeled peptide and ATP as substrate preincubated for 10 mins followed by substrate addition measured after 1 hr by mobility shift assay
Vascular endothelial growth factor receptor 1, sequence (P17948 whole entry, the tested form may be a part): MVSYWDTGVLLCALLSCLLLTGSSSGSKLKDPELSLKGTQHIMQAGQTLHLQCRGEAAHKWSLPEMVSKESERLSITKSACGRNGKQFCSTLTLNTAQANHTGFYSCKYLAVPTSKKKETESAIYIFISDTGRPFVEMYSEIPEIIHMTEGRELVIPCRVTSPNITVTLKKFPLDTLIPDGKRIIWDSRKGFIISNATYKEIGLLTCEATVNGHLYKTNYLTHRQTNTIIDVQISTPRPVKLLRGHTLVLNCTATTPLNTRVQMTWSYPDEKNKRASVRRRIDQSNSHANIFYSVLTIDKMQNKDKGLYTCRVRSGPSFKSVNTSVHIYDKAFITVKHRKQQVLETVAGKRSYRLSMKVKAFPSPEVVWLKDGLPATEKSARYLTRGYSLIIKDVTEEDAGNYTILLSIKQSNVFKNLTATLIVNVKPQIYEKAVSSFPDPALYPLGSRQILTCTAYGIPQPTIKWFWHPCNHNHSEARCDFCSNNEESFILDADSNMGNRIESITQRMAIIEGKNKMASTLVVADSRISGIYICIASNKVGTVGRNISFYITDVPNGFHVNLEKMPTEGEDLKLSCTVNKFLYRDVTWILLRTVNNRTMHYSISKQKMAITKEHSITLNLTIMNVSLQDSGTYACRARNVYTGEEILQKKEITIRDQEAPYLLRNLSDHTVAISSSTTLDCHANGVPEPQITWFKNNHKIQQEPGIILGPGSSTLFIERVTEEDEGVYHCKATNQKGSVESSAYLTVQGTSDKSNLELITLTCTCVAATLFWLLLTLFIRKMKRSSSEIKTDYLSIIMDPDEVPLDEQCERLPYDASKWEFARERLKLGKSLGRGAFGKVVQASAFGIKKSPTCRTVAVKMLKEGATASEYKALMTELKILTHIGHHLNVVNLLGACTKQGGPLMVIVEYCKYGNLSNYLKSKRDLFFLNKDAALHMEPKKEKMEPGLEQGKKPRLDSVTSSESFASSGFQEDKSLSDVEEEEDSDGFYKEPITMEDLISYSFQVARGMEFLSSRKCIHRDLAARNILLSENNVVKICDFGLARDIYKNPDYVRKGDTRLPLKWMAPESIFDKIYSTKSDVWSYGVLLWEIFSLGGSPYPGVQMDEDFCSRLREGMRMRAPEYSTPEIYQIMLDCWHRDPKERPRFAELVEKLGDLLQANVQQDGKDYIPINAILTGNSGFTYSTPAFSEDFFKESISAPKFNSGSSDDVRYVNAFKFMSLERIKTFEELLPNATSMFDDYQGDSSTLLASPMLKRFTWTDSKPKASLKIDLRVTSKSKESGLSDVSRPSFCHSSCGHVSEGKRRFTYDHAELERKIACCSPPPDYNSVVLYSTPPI

[3] = Inhibition of N-terminal GST-tagged human recombinant PDGFRalpha D842I mutant expressed in baculovirus-infected Sf9 cells using FAM-labeled peptide and ATP as substrate preincubated for 10 mins followed by substrate addition measured after 1 hr by mobility shift assay
[4] = target: Proto-oncogene tyrosine-protein kinase Src (Homo sapiens, UniProt P12931); assay: Inhibition of SRC (unknown origin) using FAM-labeled peptide and ATP as substrate preincubated for 10 mins followed by substrate addition measured after 1 hr by mobility shift assay
Proto-oncogene tyrosine-protein kinase Src, sequence (P12931 2-536 limits assumed): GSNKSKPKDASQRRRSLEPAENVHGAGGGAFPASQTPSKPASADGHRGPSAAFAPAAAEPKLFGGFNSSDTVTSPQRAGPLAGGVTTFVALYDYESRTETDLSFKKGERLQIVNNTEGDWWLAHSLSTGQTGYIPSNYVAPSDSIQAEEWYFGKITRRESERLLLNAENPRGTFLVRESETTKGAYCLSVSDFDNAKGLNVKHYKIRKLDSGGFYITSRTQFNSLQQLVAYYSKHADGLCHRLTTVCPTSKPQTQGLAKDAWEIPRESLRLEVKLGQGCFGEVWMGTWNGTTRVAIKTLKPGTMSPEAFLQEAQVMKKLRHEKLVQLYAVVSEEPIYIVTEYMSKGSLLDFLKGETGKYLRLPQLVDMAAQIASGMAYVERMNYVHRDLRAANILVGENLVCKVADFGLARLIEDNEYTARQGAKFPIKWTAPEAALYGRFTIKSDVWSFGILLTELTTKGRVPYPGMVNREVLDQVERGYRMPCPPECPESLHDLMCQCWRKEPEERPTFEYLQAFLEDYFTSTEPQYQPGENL

[5] = target: Tyrosine-protein kinase Lyn (Homo sapiens, UniProt P07948); assay: Inhibition of LYN (unknown origin) using FAM-labeled peptide and ATP as substrate preincubated for 10 mins followed by substrate addition measured after 1 hr by mobility shift assay
Tyrosine-protein kinase Lyn, sequence (P07948 whole entry): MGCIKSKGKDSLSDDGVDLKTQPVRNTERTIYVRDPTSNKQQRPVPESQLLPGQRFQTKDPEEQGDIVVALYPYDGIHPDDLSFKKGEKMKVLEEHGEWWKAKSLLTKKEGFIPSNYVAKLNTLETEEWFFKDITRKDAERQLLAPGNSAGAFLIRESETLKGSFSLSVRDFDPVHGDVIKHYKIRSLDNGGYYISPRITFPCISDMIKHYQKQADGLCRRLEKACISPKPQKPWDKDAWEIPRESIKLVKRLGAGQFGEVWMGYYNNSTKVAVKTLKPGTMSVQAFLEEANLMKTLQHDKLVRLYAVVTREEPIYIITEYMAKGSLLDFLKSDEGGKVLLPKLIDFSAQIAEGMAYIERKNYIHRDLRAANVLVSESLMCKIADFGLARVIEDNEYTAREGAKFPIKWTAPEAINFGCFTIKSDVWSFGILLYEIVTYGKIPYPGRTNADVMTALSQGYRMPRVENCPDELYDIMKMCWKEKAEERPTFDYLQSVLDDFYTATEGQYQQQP

[6] = target: Cyclin-dependent kinase 4 (Homo sapiens, UniProt P11802); assay: Inhibition of CDK4 (unknown origin) at 1 uM using FAM-labeled peptide and ATP as substrate preincubated for 10 mins followed by substrate addition measured after 1 hr by mobility shift assay
Cyclin-dependent kinase 4, sequence (P11802 whole entry): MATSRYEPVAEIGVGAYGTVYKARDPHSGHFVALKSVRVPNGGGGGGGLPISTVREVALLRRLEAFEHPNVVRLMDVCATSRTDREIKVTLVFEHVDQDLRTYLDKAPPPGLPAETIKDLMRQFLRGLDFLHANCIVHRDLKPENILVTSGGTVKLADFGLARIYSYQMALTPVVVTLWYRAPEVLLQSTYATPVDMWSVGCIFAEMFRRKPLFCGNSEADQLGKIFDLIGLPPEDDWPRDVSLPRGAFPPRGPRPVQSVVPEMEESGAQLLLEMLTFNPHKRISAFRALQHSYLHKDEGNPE

HepG2 [7] = assay: Inhibition of receptor tyrosine kinase in human HepG2 cells assessed as reduction in AKT phosphorylation at Ser473 residue after 24 hrs by Western blotting analysis; format: cell-based
Method in brief: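 Cells cultured overnight, then treated with compound at different concentrations for 24 h. About 1×10⁶ cells harvested and immunoblotted for p-AKT (Ser473), AKT, p-ERK (Thr202/Tyr204), ERK, with GAPDH as loading control. Detection by chemiluminescence and gel imaging. Blots shown are representative of several experiments.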

MKN-74 [8] = assay: Inhibition of colony formation in human MKN74 cells measured after 14 days by crystal violet staining-based assay; format: functional, cell-based
Method in brief: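 Cells plated and exposed to test agent at a range of concentrations for 14 days, then colonies counted. Colony formation expressed relative to vehicle-treated cells as mean ± SEM. Significance versus vehicle by unpaired two-tailed Student's t-test.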

HT-29 [9] = assay: Inhibition of colony formation in human HT-29 cells at 1 uM measured after 14 days by crystal violet staining-based assay; format: functional, cell-based
Method in brief: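 HT-29 cells exposed to compound for 14 days and colonies counted. Read-out is colony formation rate relative to vehicle, given as mean ± SEM. Significance versus the vehicle group was tested by unpaired two-tailed Student's t-test.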

MKN-74 [10] = assay: Inhibition of colony formation in human MKN74 cells at 1 uM measured after 14 days by crystal violet staining-based assay; format: functional; conditions: MKN-74, 336 h
HT-29 [11] = assay: Induction of apoptosis in human HT-29 cells incubated for 72 hrs by Annexin-V-FITC/propidium iodide staining-based flow cytometric analysis; format: functional, cell-based
MKN-74 [12] = assay: Induction of apoptosis in human MKN74 cells incubated for 72 hrs by Annexin-V-FITC/propidium iodide staining-based flow cytometric analysis; format: functional, cell-based
HEK-293T = assay: Induction of apoptosis in human HEK293T cells by Annexin-V-FITC/propidium iodide staining-based flow cytometric analysis; format: cell-based
HT-29 [13] = assay: Induction of apoptosis in human HT-29 cells assessed as early apoptotic cells at 0.3 uM incubated for 72 hrs by Annexin-V-FITC/propidium iodide staining-based flow cytometric analysis (reference value: 3.18%); format: functional
HT-29 [14] = assay: Induction of apoptosis in human HT-29 cells assessed as early apoptotic cells at 1 uM incubated for 72 hrs by Annexin-V-FITC/propidium iodide staining-based flow cytometric analysis (reference value: 3.18%); format: functional
MKN-74 [15] = assay: Induction of apoptosis in human MKN74 cells assessed as early apoptotic cells at 0.3 uM incubated for 72 hrs by Annexin-V-FITC/propidium iodide staining-based flow cytometric analysis (reference value: 1.98%); format: functional
MKN-74 [16] = assay: Induction of apoptosis in human MKN74 cells assessed as early apoptotic cells at 1 uM incubated for 72 hrs by Annexin-V-FITC/propidium iodide staining-based flow cytometric analysis (reference value: 1.98%); format: functional
HepG2 [17] = assay: Induction of apoptosis in human HepG2 cells assessed as early apoptotic cells at 0.3 uM incubated for 72 hrs by Annexin-V-FITC/propidium iodide staining-based flow cytometric analysis (reference value: 1.08%); format: functional
HepG2 [18] = assay: Induction of apoptosis in human HepG2 cells assessed as late apoptotic cells at 0.3 uM incubated for 72 hrs by Annexin-V-FITC/propidium iodide staining-based flow cytometric analysis (reference value: 2.89%); format: functional
HepG2 [19] = assay: Induction of apoptosis in human HepG2 cells assessed as late apoptotic cells at 1 uM incubated for 72 hrs by Annexin-V-FITC/propidium iodide staining-based flow cytometric analysis (reference value: 2.89%); format: functional
HepG2 [20] = assay: Induction of apoptosis in human HepG2 cells assessed as late apoptotic cells at 3 uM incubated for 72 hrs by Annexin-V-FITC/propidium iodide staining-based flow cytometric analysis (reference value: 2.89%); format: functional
HUVEC [21] = assay: Induction of apoptosis in human HUVEC cells assessed as late apoptotic cells at 0.3 uM incubated for 48 hrs by Annexin-V-FITC/propidium iodide staining-based flow cytometric analysis (reference value: 3.48%); format: functional
HUVEC [22] = assay: Induction of apoptosis in human HUVEC cells assessed as early apoptotic cells at 1 uM incubated for 48 hrs by Annexin-V-FITC/propidium iodide staining-based flow cytometric analysis (reference value: 3.63%); format: functional
HUVEC [23] = assay: Induction of apoptosis in human HUVEC cells assessed as late apoptotic cells at 1 uM incubated for 48 hrs by Annexin-V-FITC/propidium iodide staining-based flow cytometric analysis (reference value: 3.48%); format: functional
HUVEC [24] = assay: Induction of apoptosis in human HUVEC cells assessed as early apoptotic cells at 3 uM incubated for 48 hrs by Annexin-V-FITC/propidium iodide staining-based flow cytometric analysis (reference value: 3.63%); format: functional
HUVEC [25] = assay: Induction of apoptosis in human HUVEC cells assessed as late apoptotic cells at 3 uM incubated for 48 hrs by Annexin-V-FITC/propidium iodide staining-based flow cytometric analysis (reference value: 3.48%); format: functional
[26] = Half life in human liver microsomes; format: ADME, Microsome
[27] = Half life in mouse liver microsomes; format: ADME, Microsome
[28] = Intrinsic clearance in mouse liver microsomes; format: ADME, Microsome; conditions: read-out: CLH
[29] = Toxicity in nu/nu mouse xenografted with human HT-29 cells assessed as effect on body weight at 100 mg/kg, po qd for 18 days; format: organism-based; conditions: in vivo, 432 h
Method in brief: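 Female nu/nu mice, 4–6 weeks old, implanted subcutaneously in the right flank with HT-29 cells (2×10⁶/mL). Once tumours reached 200 mm³, mice randomised to groups (n = 6) and dosed orally once daily at 100 mg/kg for 18 days. Body weight monitored during treatment. Results given as mean ± SD.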

COC(=O)c1ccc2c(c1)NC(=O)/C2=C(\Nc1ccc(-n2c(C)ccc2CN2CCN(C)CC2)cc1)c1ccccc1
viability at 1 µM (MKN-74 [1]): 62.9% | IC50 [2]: 0.031 µM | IC50 [3]: 0.007 µM | IC50 [4]: 0.178 µM | IC50 [5]: 0.016 µM | inhibition [6]: inactive | inhibition (HepG2 [7]): Dose-dependent effect | inhibition (MKN-74 [8]): Dose-dependent effect | inhibition (HT-29 [9]): Active | inhibition at 1 µM (MKN-74 [10]): 100% | Activity (HT-29 [11]): Dose-dependent effect | Activity (MKN-74 [12]): Dose-dependent effect | Activity (HEK-293T): Non-Toxic | Activity (HT-29 [13]): 3.35% | Activity (HT-29 [14]): 1.52% | Activity (MKN-74 [15]): 2.41% | Activity (MKN-74 [16]): 5.73% | Activity (HepG2 [17]): 1.81% | Activity (HepG2 [18]): 4.64% | Activity (HepG2 [19]): 61.54% | Activity (HepG2 [20]): 64.56% | Activity (HUVEC [21]): 2.76% | Activity (HUVEC [22]): 3.58% | Activity (HUVEC [23]): 3.09% | Activity (HUVEC [24]): 55.63% | Activity (HUVEC [25]): 9.06% | half-life [26]: 21.2 min | half-life [27]: 12.5 min | CLint scaled [28]: 436 mL/min/kg | Activity [29]: Non-Toxic
